Measurements: ChEMBL document CHEMBL1153554, “Mechanisms by which the G333D mutation in human immunodeficiency virus type 1 Reverse transcriptase facilitates dual resistance to zidovudine and lamivudine” (Antimicrob Agents Chemother, 2008)
Activity calls are given as the source filed them. The calls are words filed in the database; no cut-off is given here.

Tests used:
[1] = system: Human immunodeficiency virus 1; assay: Binding affinity to HIV1 LAI reverse transcriptase M41L/L210W/T215Y/M184V/G333D mutant assessed as ATP-mediated excision of zidovudine-monophosphate from chain terminated RNA/DNA template/primer duplex
Method in brief: (§1)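 The AZT-MP-terminated ³²P-P20 primer was annealed to a 35-nt RNA template (T35). 200 nM active-site RT with 20 nM T/P in 50 mM Tris-HCl pH 8.0, 50 mM KCl. Started with 3.0 mM ATP and 10 mM MgCl₂. Timed aliquots were quenched and separated on denaturing urea-PAGE, then phosphorimaged.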

[2] = target: Human immunodeficiency virus type 1 reverse transcriptase (Human immunodeficiency virus 1) (UniProt Q72547); assay: Binding affinity to 200 nM wild type HIV1 LAI reverse transcriptase assessed as ATP-mediated excision of zidovudine-monophosphate from chain terminated DNA/DNA template/primer duplex at 100 uM
Method in brief: (§2)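 Primer P20 (5′-³²P) on DNA template T57 was chain-terminated with WT RT and 100 μM AZT-TP (30 min, 37°C), gel-purified and reannealed. 200 nM active-site RT with 20 nM terminated T/P in 50 mM Tris-HCl pH 8.0, 50 mM KCl. Started with 3.0 mM ATP, 10 mM MgCl₂, 1 μM TTP and 5 μM ddCTP. Timed aliquots were run on 7 M urea-16% PAGE and phosphorimaged.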

[3] = system: Human immunodeficiency virus type 1 reverse transcriptase (Human immunodeficiency virus 1), Q72547 [M184V]; assay: Binding affinity to 200 nM HIV1 LAI reverse transcriptase M184V mutant assessed as ATP-mediated excision of zidovudine-monophosphate from chain terminated DNA/DNA template/primer duplex at 100 uM; method in brief: as §2
[4] = system: Human immunodeficiency virus type 1 reverse transcriptase (Human immunodeficiency virus 1), Q72547 [M41L,L210W,T215Y]; assay: Binding affinity to 200 nM HIV1 LAI reverse transcriptase M41L/L210W/T215Y mutant assessed as ATP-mediated excision of zidovudine-monophosphate from chain terminated DNA/DNA template/primer duplex at 100 uM; method in brief: as §2
[5] = system: Human immunodeficiency virus type 1 reverse transcriptase (Human immunodeficiency virus 1), Q72547 [M41L,L210W,T215Y,M184V]; assay: Binding affinity to 200 nM HIV1 LAI reverse transcriptase M41L/L210W/T215Y/M184V mutant assessed as ATP-mediated excision of zidovudine-monophosphate from chain terminated DNA/DNA template/primer duplex at 100 uM; method in brief: as §2
[6] = system: Human immunodeficiency virus 1; assay: Binding affinity to 200 nM HIV1 LAI reverse transcriptase M41L/L210W/T215Y/M184V/G333D mutant assessed as ATP-mediated excision of zidovudine-monophosphate from chain terminated DNA/DNA template/primer duplex at 100 uM; method in brief: as §2
[7] = system: Human immunodeficiency virus 1; assay: (§3) Selectivity ratio of Kd for excision of zidovudine-monophosphate from chain terminated DNA/DNA template/primer duplex in 200 nM HIV1 LAI reverse transcriptase M41L/L210W/T215Y mutant to Kd for excision of zidovudine-monophosphate from chain terminated DNA/DNA template/primer duplex in 200 nM wild type HIV1 LAI reverse transcriptase by gel shift mobility assay
[8] = system: Human immunodeficiency virus 1; assay: as §3, with “200 nM HIV1 LAI” for “200 nM wild type HIV1 LAI”, “reverse transcriptase M184V mutant by gel” for “reverse transcriptase by gel”
[9] = target: T1, Human immunodeficiency virus type 1 reverse transcriptase (Human immunodeficiency virus 1, UniProt Q72547); assay: Binding affinity to wild type HIV1 LAI reverse transcriptase assessed as ATP-mediated excision of zidovudine-monophosphate terminated DNA/DNA template/primer duplex chain at 100 uM by gel shift mobility assay
Method in brief: (§4)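 Native 4% PAGE in Tris-acetate pH 8.0 with 1 mM EDTA, 30 min at 100 V, room temperature. The shifted band was taken as a 1:1 RT-T/P complex to give Kd. Mean ± SD of three experiments.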

[10] = target: T2, Human immunodeficiency virus type 1 reverse transcriptase (Human immunodeficiency virus 1, UniProt Q72547, M184V); assay: Binding affinity to HIV1 LAI reverse transcriptase M184V mutant assessed as ATP-mediated excision of zidovudine-monophosphate terminated DNA/DNA template/primer duplex chain at 100 uM by gel shift mobility assay; method in brief: as §4
[11] = target: T3, Human immunodeficiency virus type 1 reverse transcriptase (Human immunodeficiency virus 1, UniProt Q72547, L210W/M41L/T215Y); assay: Binding affinity to HIV1 LAI reverse transcriptase M41L/L210W/T215Y mutant assessed as ATP-mediated excision of zidovudine-monophosphate terminated DNA/DNA template/primer duplex chain at 100 uM by gel shift mobility assay; method in brief: as §4
[12] = target: T4, Human immunodeficiency virus type 1 reverse transcriptase (Human immunodeficiency virus 1, UniProt Q72547, L210W/M184V/M41L/T215Y); assay: Binding affinity to HIV1 LAI reverse transcriptase M41L/L210W/T215Y/M184V mutant assessed as ATP-mediated excision of zidovudine-monophosphate terminated DNA/DNA template/primer duplex chain at 100 uM by gel shift mobility assay; method in brief: as §4
[13] = Binding affinity to HIV1 LAI reverse transcriptase M41L/L210W/T215Y/M184V/G333D mutant assessed as ATP-mediated excision of zidovudine-monophosphate terminated DNA/DNA template/primer duplex chain at 100 uM by gel shift mobility assay; set-up: species or system Human immunodeficiency virus 1; method in brief: as §4
[14] = system: Human immunodeficiency virus 1; assay: as §3, with “zidovudine-monophosphate” for “zidovudine-monophosphate from chain”, “duplex chain” for “duplex”, “in” for “in 200 nM”, “M184V” for “M41L/L210W/T215Y”
[15] = system: Human immunodeficiency virus 1; assay: as §3, with “zidovudine-monophosphate” for “zidovudine-monophosphate from chain”, “duplex chain” for “duplex”, “in” for “in 200 nM”
[16] = system: Human immunodeficiency virus 1; assay: as §3, with “zidovudine-monophosphate” for “zidovudine-monophosphate from chain”, “duplex chain” for “duplex”, “in” for “in 200 nM”, “M41L/L210W/T215Y/M184V” for “M41L/L210W/T215Y”
[17] = system: Human immunodeficiency virus 1; assay: as §3, with “zidovudine-monophosphate” for “zidovudine-monophosphate from chain”, “duplex chain” for “duplex”, “in” for “in 200 nM”, “M41L/L210W/T215Y/M184V/G333D” for “M41L/L210W/T215Y”
[18] = target: Human immunodeficiency virus type 1 reverse transcriptase (Human immunodeficiency virus 1, UniProt Q72547, K65R/L210W/M41L/T215Y); assay: Binding affinity to HIV1 LAI reverse transcriptase M41L/L210W/T215Y/K65R mutant assessed as ATP-mediated excision of zidovudine-monophosphate terminated DNA/DNA template/primer duplex chain at 100 uM by gel shift mobility assay; method in brief: as §4
[19] = Binding affinity to HIV1 LAI reverse transcriptase M41L/L210W/T215Y/K65R/G333D mutant assessed as ATP-mediated excision of zidovudine-monophosphate terminated DNA/DNA template/primer duplex chain at 100 uM by gel shift mobility assay; set-up: species or system Human immunodeficiency virus 1; method in brief: as §4
[20] = system: Human immunodeficiency virus 1; assay: as §3, with “zidovudine-monophosphate” for “zidovudine-monophosphate from chain”, “duplex chain” for “duplex”, “in” for “in 200 nM”, “M41L/L210W/T215Y/K65R” for “M41L/L210W/T215Y”
[21] = system: Human immunodeficiency virus 1; assay: as §3, with “in” for “in 200 nM”, “M41L/L210W/T215Y/K65R/G333D” for “M41L/L210W/T215Y”
[22] = target: Human immunodeficiency virus type 1 reverse transcriptase (Human immunodeficiency virus 1) (UniProt Q72547); assay: Binding affinity to wild type HIV1 LAI reverse transcriptase assessed as ATP-mediated excision of zidovudine-monophosphate from chain terminated RNA/DNA template/primer duplex; method in brief: as §1
[23] = system: Human immunodeficiency virus type 1 reverse transcriptase (Human immunodeficiency virus 1), Q72547 [M184V]; assay: Binding affinity to HIV1 LAI reverse transcriptase M184V mutant assessed as ATP-mediated excision of zidovudine-monophosphate from chain terminated RNA/DNA template/primer duplex at 100 uM; method in brief: as §1
[24] = system: Human immunodeficiency virus type 1 reverse transcriptase (Human immunodeficiency virus 1), Q72547 [M41L,L210W,T215Y]; assay: Binding affinity to HIV1 LAI reverse transcriptase M41L/L210W/T215Y mutant assessed as ATP-mediated excision of zidovudine-monophosphate from chain terminated RNA/DNA template/primer duplex; method in brief: as §1
[25] = system: Human immunodeficiency virus type 1 reverse transcriptase (Human immunodeficiency virus 1), Q72547 [M41L,L210W,T215Y,M184V]; assay: Binding affinity to HIV1 LAI reverse transcriptase M41L/L210W/T215Y/M184V mutant assessed as ATP-mediated excision of zidovudine-monophosphate from chain terminated RNA/DNA template/primer duplex; method in brief: as §1
[26] = target: Human immunodeficiency virus type 1 reverse transcriptase (Human immunodeficiency virus 1) (UniProt Q72547); assay: Ratio of Kpol to Kd for wild type HIV1 LAI reverse transcriptase
Method in brief: (§5)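 Pre-steady-state rapid quench: 400 nM active-site RT and 40 nM ³²P-P20/T57 DNA T/P were preincubated in 50 mM Tris-HCl pH 7.5, 50 mM KCl, then mixed with nucleotide in the same buffer containing 20 mM MgCl₂. Quenched with 0.3 M EDTA from 10 ms to 30 min, run on urea-PAGE. kobs came from single-exponential fits; kpol and Kd came from a hyperbolic fit versus nucleotide concentration.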

[27] = system: Human immunodeficiency virus type 1 reverse transcriptase (Human immunodeficiency virus 1), Q72547 [M184V]; assay: Ratio of Kpol to Kd for HIV1 LAI reverse transcriptase M184V mutant; method in brief: as §5
[28] = system: Human immunodeficiency virus type 1 reverse transcriptase (Human immunodeficiency virus 1), Q72547 [M41L,L210W,T215Y]; assay: Ratio of Kpol to Kd for HIV1 LAI reverse transcriptase M41L/L210W/T215Y mutant; method in brief: as §5
[29] = system: Human immunodeficiency virus type 1 reverse transcriptase (Human immunodeficiency virus 1), Q72547 [M41L,L210W,T215Y,M184V]; assay: Ratio of Kpol to Kd for HIV1 LAI reverse transcriptase M41L/L210W/T215Y/M184V mutant; method in brief: as §5
[30] = system: Human immunodeficiency virus 1; assay: Ratio of Kpol to Kd for HIV1 LAI reverse transcriptase M41L/L210W/T215Y/M184V/G333D mutant; method in brief: as §5
[31] = target: T1, Human immunodeficiency virus type 1 reverse transcriptase; assay: Binding affinity to wild type HIV1 LAI reverse transcriptase
Method in brief: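 Bacterially expressed, purified RT, corrected for active-site concentration, preincubated at 400 nM with 40 nM 5′-³²P-labelled 20-nt DNA primer annealed to a 57-nt DNA template in 50 mM Tris-HCl pH 7.5, 50 mM KCl. It was then rapid-quench mixed 1:1 with nucleotide in the same buffer plus 20 mM MgCl₂. EDTA quench at 10 ms–30 min; urea-PAGE. k_obs fitted single-exponential; K_d from hyperbolic k_obs-versus-concentration fit.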

[32] = target: T2, Human immunodeficiency virus type 1 reverse transcriptase; assay: Binding affinity to HIV1 LAI reverse transcriptase M184V mutant
[33] = target: T3, Human immunodeficiency virus type 1 reverse transcriptase; assay: Binding affinity to HIV1 LAI reverse transcriptase M41L/L210W/T215Y mutant
[34] = target: T4, Human immunodeficiency virus type 1 reverse transcriptase; assay: Binding affinity to HIV1 LAI reverse transcriptase M41L/L210W/T215Y/M184V mutant
[35] = Binding affinity to HIV1 LAI reverse transcriptase M41L/L210W/T215Y/M184V/G333D mutant; set-up: species or system Human immunodeficiency virus 1

## Cc1cn([C@H]2C[C@H](N=[N+]=[N-])[C@@H](COP(=O)(O)O)O2)c(=O)[nH]c1=O [AZIDOTHYMIDINE MONOPHOSPHATE]
[1]
  Activity: Active
[2]
  Activity: Active
[3]
  Activity: Active
[4]
  Activity: Active
[5]
  Activity: Active
[6]
  Activity: Active
[7]
  fold change (FC): 4
[8]
  fold change (FC): 4
[9]
  Kd: 19.8 nM
[10]
  Kd: 76.9 nM
[11]
  Kd: 18.8 nM
[12]
  Kd: 98.4 nM
[13]
  Kd: 46.2 nM
[14]
  Ratio: 3.8
[15]
  Ratio: 1
[16]
  Ratio: 5
[17]
  Ratio: 2.3
[18]
  Kd: 20.5 nM
[19]
  Kd: 22.3 nM
[20]
  Ratio: 1
[21]
  Ratio: 1.1
[22]
  Activity: inactive
[23]
  Activity: inactive
[24]
  Activity: Active
[25]
  Activity: Active

## Nc1ccn([C@H]2C[C@H](O)[C@@H](COP(=O)(O)OP(=O)(O)OP(=O)(O)O)O2)c(=O)n1 [DEOXYCYTIDINE TRIPHOSPHATE]
[26]
  Ratio: 1.07
[27]
  Ratio: 0.53
[28]
  Ratio: 1.06
[29]
  Ratio: 0.44
[30]
  Ratio: 0.58
[31]
  Kd: 1140 nM
[32]
  Kd: 2490 nM
[33]
  Kd: 1230 nM
[34]
  Kd: 2990 nM
[35]
  Kd: 2510 nM

## Cc1cn([C@H]2C[C@H](O)[C@@H](COP(=O)(O)OP(=O)(O)OP(=O)(O)O)O2)c(=O)[nH]c1=O [DEOXYTHYMIDINE_TRIPHOSPHATE]
[31]
  Kd: 2080 nM
[32]
  Kd: 2850 nM
[33]
  Kd: 1200 nM
[34]
  Kd: 2650 nM
[35]
  Kd: 2900 nM
